Sampled rows, rich in hits. Any-hit rate of the full collection: about 2.2%.
Env fusion inh: blocks HIV Env-driven cell-cell fusion; HeLa-JRFL Env/CEM21 cell fusion, luciferase; AID 651610; 1.1% of 360,000 active; inhibition, % at 12.3 µM;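 active = mean replicate inhibition score of at least 50 and every replicate individually at or above 50; inconclusive = only one of the two criteria met; inactive = mean below 50 and not all replicates reaching 50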;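 also: 0% = plate neutral controls and 100% = maraviroc near 300 nM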
FN deposition inh: fibronectin deposition inhibition; 0.086% of 350,000 active; inhibition, % at 12.6 µM; AH1F fibroblasts, Alexa488-fibronectin deposition fluorescence, overnight; AID 743247;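 active = mean inhibition across replicates of 30% or more, regardless of how many single replicates reach that level; inconclusive = mean under 30% yet at least half of replicates reach 30%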;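 also: positive control wells lacked labelled fibronectin entirely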
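Schedule: 1 h cell adhesion before compound, then overnight fibronectin incubation; test system: AH1F fibroblast monolayer depositing Alexa488-labelled fibronectin into matrix; quantity: 10000 AH1F cells per well; probe or stimulus: fluorescent fibronectin at 24 nM final; signal: fluorescence, ex 485 nm, em 525 nm; evaluation: percent inhibition as loss of matrix-bound fibronectin fluorescence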
PDI inh: inhibitors of human protein disulfide isomerase | PDI insulin aggregation turbidity, A650, 90 min | 0.052% of 350,000 active | inhibition, % at 10 µM;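 active = mean inhibition across replicates of 30% or more, whatever share of single replicates reach that level; inconclusive = mean inhibition below 30% while every single replicate reaches 30%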
PvdQ acylase: P. aeruginosa PvdQ acylase inhibition. purified PvdQ acylase, fluorescence plate reader. inhibition, % at 10 µM. 0.063% of 340,000 active. AID 488965; in the data active = inhibition above about 30%, passing the limit was not always enough; inconclusive = no clear call, values can overlap the other calls;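 also: 0% = vehicle neutral wells and 100% = reference inhibitor wells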
rRNA inh HTS: inhibitors of bacterial rRNA selective over humanized ribosomes; E. coli WT GFP vs humanized-ribosome RFP mutants, fluorescence, 24 h; active compounds read low; DMSO median 0, no signal -100; 1.6% of 350,000 active; GFP signal change (wild-type ribosome), % (test concentration not listed);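 active = significant combined selectivity score with lowered wild-type GFP, culture density cut under 30%, mutant RFP and density less affected; inactive = any of these conditions unmet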
ERp5 inh: blocks human ERp5 reductase activity on insulin; AID 651711; inhibition, % at 9.99 µM; ERp5 insulin aggregation, absorbance 650 nm, 90 min; 0.05% of 350,000 active;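 active = mean replicate inhibition above about 25%, with every replicate also reaching it, limit read from the data, passing the limit was not always enough; inconclusive = only one of those two criteria met; inactive = neither criterion met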
Target sequence (Q15084 whole entry, looked up): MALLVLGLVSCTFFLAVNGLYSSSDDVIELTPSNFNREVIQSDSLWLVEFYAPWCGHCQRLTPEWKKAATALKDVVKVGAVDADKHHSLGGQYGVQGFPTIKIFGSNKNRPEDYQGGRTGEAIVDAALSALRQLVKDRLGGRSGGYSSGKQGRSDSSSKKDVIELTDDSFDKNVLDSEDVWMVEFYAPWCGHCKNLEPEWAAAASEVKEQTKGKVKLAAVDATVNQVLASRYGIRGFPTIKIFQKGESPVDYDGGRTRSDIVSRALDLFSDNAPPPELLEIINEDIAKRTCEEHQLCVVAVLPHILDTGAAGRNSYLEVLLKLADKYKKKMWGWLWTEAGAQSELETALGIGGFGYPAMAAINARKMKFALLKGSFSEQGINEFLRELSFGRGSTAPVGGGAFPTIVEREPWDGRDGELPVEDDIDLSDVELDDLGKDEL
AID977621: growth inhibition of wild-type GFP E. coli, dose response, H69 mutant RFP, cherry-pick; E. coli wild-type GFP strain growth, fluorescence, 24 h; AID 977621; shares compounds with rRNA inh HTS; activity change, negative = inhibition at 50 µM; 1,900 tested, under 10 active;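 active = Wild-type ribosome reporter drop at least double the humanized mutant ribosome reporter drop, growth loss under a set limit; inconclusive = no clear call, values can overlap the other calls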;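 also: wild-type GFP and H69 mutant RFP strains grown together 50/50 in each well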
AID977628: growth of wild-type and h24-humanized E. coli strains – h24 mutant RFP vs wild-type GFP, cherry-pick, dose response; shares compounds with rRNA inh HTS; E. coli WT GFP strain growth, fluorescence, 24 h; activity change, negative = inhibition at 50 µM; 1,900 tested, under 10 active; AID 977628;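 active = compound lowering the normal-ribosome reporter at least twice as much as the humanized-ribosome reporter, growth loss under a set limit; inconclusive = no clear call, values can overlap the other calls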;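 also: wild-type GFP and h24 humanized RFP strains co-cultured 1 to 1 per well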
* marks the source's active call; other numbers are inactive results; [ ] = dose if it differs, or a comment.

Results for C[C@@H]1CN([C@H](C)CO)C(=O)c2cccc(NC(=O)Nc3ccc(C(F)(F)F)cc3)c2O[C@H]1CN(C)C(=O)Nc1ccc2c(c1)OCO2 ?
Env fusion inh: -2[16.7 µM]; rRNA inh HTS: -4

How did Cc1cccc(-c2ccc([C@H]3[C@@H](CO)N4CCCCN(S(=O)(=O)c5ccccc5C)C[C@H]34)cc2)c1 do in these assays?
rRNA inh HTS: -41; ERp5 inh: -7; AID977621: 0.84

What do the screens show for `O=C(NCCCn1ccnc1)c1sc2cc([N+](=O)[O-])ccc2c1Cl`?
Env fusion inh: -11; FN deposition inh: -3; PDI inh: 3; rRNA inh HTS: -16*; ERp5 inh: -1; AID977621: -17; AID977628: -18

How did C[C@@H]1CN([C@@H](C)CO)C(=O)Cc2cc(N(C)C)ccc2O[C@@H]1CN(C)C(=O)Nc1ccc(C(F)(F)F)cc1 do in these assays?
Env fusion inh: -17[16.7 µM]; FN deposition inh: 1; rRNA inh HTS: 1; ERp5 inh: -2

What do the screens show for `COc1cc(C(=O)NCCc2c[nH]c3ccccc23)ccc1OCc1c(C)noc1C`?
Env fusion inh: 4; FN deposition inh: -1; PDI inh: -1; PvdQ acylase: -12; rRNA inh HTS: -38*; ERp5 inh: 1; AID977621: -13; AID977628: inconclusive

Results for O=S(=O)(Cc1ccccc1)N1CCCCN2[C@@H](CO)[C@@H](c3ccc(-c4cccnc4)cc3)[C@@H]2C1 ?
rRNA inh HTS: -28*; ERp5 inh: -3; AID977621: -0.82; AID977628: inconclusive

How did COc1ccc(CN2C(=O)NC(C)(c3ccc(C)cc3)C2=O)cc1F (stereo unspecified) do in these assays?
Env fusion inh: 12; FN deposition inh: -5; PDI inh: -6; PvdQ acylase: 11; rRNA inh HTS: -22*; ERp5 inh: 4; AID977621: -9.9; AID977628: inconclusive

How did COc1cccc(C(=O)NC(=S)Nc2ccc(Cl)c(C(=O)O)c2)c1 do in these assays?
PDI inh: 9; PvdQ acylase: 10

What do the screens show for `CO[C@H]1CN(C)C(=O)c2ccc(NC(=O)Nc3c(C)noc3C)cc2OC[C@@H](C)NC[C@@H]1C`?
Env fusion inh: -33[16.7 µM]; FN deposition inh: -30; rRNA inh HTS: 3; ERp5 inh: 0

How did O=C(Nc1ccc2c(c1)OCCO2)C1C(c2ccccc2)=Nc2ccccc2N1C(=O)c1cccnc1 (stereo unspecified) do in these assays?
Env fusion inh: -131; FN deposition inh: 6; rRNA inh HTS: -8.2*; ERp5 inh: 2; AID977621: -8.7; AID977628: inconclusive

What do the screens show for `COc1ccc(-c2noc(CCc3ccccc3)n2)cc1`?
Env fusion inh: -8; FN deposition inh: 3; PDI inh: 10; PvdQ acylase: 3; rRNA inh HTS: -20*; ERp5 inh: 3; AID977621: -0.82; AID977628: -1.8

What do the screens show for `O=C(O)c1cc(-c2ccc(Cl)s2)nc2ccccc12`?
Env fusion inh: 3; PDI inh: 0; PvdQ acylase: -9; rRNA inh HTS: -27*; ERp5 inh: 3; AID977621: -13; AID977628: inconclusive

Results for CC(CCc1ccccc1)NC(=O)CNC(=O)COc1ccccc1 (stereo unspecified) ?
Env fusion inh: 4; FN deposition inh: 12; PDI inh: -1; PvdQ acylase: 2; rRNA inh HTS: -14*; ERp5 inh: 1; AID977621: -15

How did Cc1ccccc1S(=O)(=O)N1CCCCN2[C@H](C1)[C@H](c1ccc(-c3ccccc3)cc1)[C@@H]2CO do in these assays?
ERp5 inh: -2

Results for N#C[C@H]1[C@H](c2ccccc2)[C@H](CO)N1S(=O)(=O)c1ccc(F)cc1 ?
FN deposition inh: -1; rRNA inh HTS: -5; ERp5 inh: 7

Results for Cc1ccccc1-c1ccc([C@@H]2[C@@H](CO)N3CCCCN(C(=O)Nc4ccc(F)cc4)C[C@@H]23)cc1 ?
rRNA inh HTS: -38*; ERp5 inh: -1; AID977628: inconclusive

Source: PubChem (Broad Institute)
